“Also recorded” adds a separate entry of the source. Counter-ions that a name gives are not always drawn.
Assays:
[1] = tested on: Leukemia; assay: cells; type: cell-based; settings: Homo sapiens, 48 h, read-out: TGI Leukemia
[2] = tested on: full NCI 60 cell panel; assay: NCI 60 five-concentration screen, mean graph midpoint of all cell lines; type: cell-based; settings: Homo sapiens, 48 h; for GI50: read-out: GI50 MG-MID (mean GI50); for IC (TGI): read-out: TGI MG-MID
[3] = tested on: caspase proteases (DEVDase activity); assay: DEVDase; type: cell-based, Human; settings: HT-29 cells, 500 nM, 48 h
Procedure, shortened: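 HT-29 cells in RPMI 1640/10% FBS were exposed to 500 nM test compound for 48 h, with 0.01% DMSO and DMSO-only controls. DEVD-hydrolysing caspase (DEVDase) activity was measured fluorometrically in cell extracts. Values are means ± s.e.m. of four determinations.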

[4] = tested on: mTOR(Ser2448); assay: Kinase phosphorylation by Western blotting: mTOR; type: cell-based, Human; settings: HeLa cells, 1 μM, 3 h
Procedure, shortened: (§1)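 HeLa cells in RPMI 1640/10% FBS/2 mM L-glutamine were exposed to 1 μM test compound for 3 h (0.01% DMSO). Lysates were cleared at 15,000 × g for 15 min and boiled 4 min, and 80 μg protein was run on SDS-PAGE. Proteins were blotted to nitrocellulose and probed with antibodies to total and phosphorylated kinase, then a peroxidase anti-rabbit IgG (1 h). Bands were detected by ECL chemiluminescence.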

[5] = tested on: HT-29 colon cancer cells; assay: Mitochondrial membrane potential with DiOC6; type: cell-based, Human; settings: HT-29 cells, 500 nM, 24 h
Procedure, shortened: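 After 24 h in 500 nM test compound (0.01% DMSO; DMSO controls), HT-29 cells at 1×10^6 cells/mL were stained with 4 nM DiOC6 for 40 min at 37 °C in the dark. Cells were counterstained with PI at 5 μg/mL to exclude dead cells. Green fluorescence was read by flow cytometry with logarithmic amplification; one experiment representative of three to five.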

[6] = tested on: AMPK(Thr172); assay: Kinase phosphorylation by Western blotting: AMPK; type: cell-based, Human; settings: HeLa cells, 1 μM, 3 h
Procedure, shortened: as §1

[7] = tested on: p38MAPK(Thr180/Tyr182); assay: Kinase phosphorylation by Western blotting: p38MAPK; type: cell-based, Human; settings: HeLa cells, 1 μM, 3 h
Procedure, shortened: as §1

[8] = tested on: HT-29 colon cancer cells; assay: Cell viability by trypan blue exclusion; type: cell-based, Human; settings: HT-29 cells, 24 h, 100 or 500 nM tested
Procedure, shortened: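 HT-29 cells in RPMI 1640/10% FBS/2 mM L-glutamine were plated at 2×10^4 cells/cm2. They were treated in triplicate for 24 h with 100 or 500 nM test compound (0.01% DMSO final; DMSO-only controls). Viable cells were counted by trypan blue exclusion. Values are means ± s.e.m. of three determinations.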

[9] = tested on: Akt(Ser473); assay: Kinase phosphorylation by Western blotting: Akt; type: cell-based, Human; settings: HeLa cells, 1 μM, 3 h
Procedure, shortened: as §1

[10] = tested on: Bax; assay: Bax expression and translocation by confocal microscopy; type: cell-based, Human; settings: HT-29 cells, 500 nM, 24 h
[11] = tested on: JNK(Thr183/Tyr185); assay: Kinase phosphorylation by Western blotting: JNK; type: cell-based, Human; settings: HeLa cells, 1 μM, 3 h
Procedure, shortened: as §1

[12] = tested on: HT-29 colon cancer cells; assay: Cell cycle distribution by flow cytometry; type: cell-based, Human; settings: HT-29 cells, 24 h
Procedure, shortened: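 HT-29 cells grown in RPMI 1640 with 10% FBS and 2 mM L-glutamine (37 °C, 5% CO2). Test compound was added from a 10 mmol/L DMSO stock (0.01% DMSO final; DMSO-only controls) for 24 h. Cells were fixed in 70% ethanol at −20 °C for ≥12 h, treated with RNase A (10 μg/mL, 37 °C, 30 min) and stained with PI (50 μg/mL). DNA content was read by flow cytometry; one experiment representative of three.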

[13] = tested on: HT-29 colon cancer cells; assay: Intracellular ROS content with DHE; type: cell-based, Human; settings: HT-29 cells, 500 nM, 24 h
Procedure, shortened: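 HT-29 cells were treated with 500 nM test compound for 24 h (0.01% DMSO; DMSO controls). They were then loaded with 5 μM dihydroethidium (from 10 mM DMSO stock) for 30 min at 37 °C to detect superoxide. Red fluorescence was read by flow cytometry with logarithmic amplification; one experiment representative of three to five.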

[14] = tested on: ERK1/2(Thr202/Tyr204); assay: Kinase phosphorylation by Western blotting: ERK1/2; type: cell-based, Human; settings: HeLa cells, 1 μM, 3 h
Procedure, shortened: as §1

[15] = molecular target: tubulin (Bos taurus, UniProt Q6B856); assay: Tubulin assembly assay; type: biochemical, Bovine; settings: 10 μM tubulin, 20 min incubation at 30 °C
[16] = tested on: Renal; assay: NCI 60 five-concentration screen, renal subpanel; type: cell-based; settings: Homo sapiens, 48 h, read-out: TGI Renal
[17] = tested on: CNS; assay: cells; type: cell-based; settings: Homo sapiens, 48 h, read-out: TGI CNS
[18] = tested on: Ovarian; assay: NCI 60 five-concentration screen, ovarian subpanel; type: cell-based; settings: Homo sapiens, 48 h, read-out: TGI Ovarian
[19] = tested on: NSCLC; assay: NCI 60 five-concentration screen, NSCLC subpanel; type: cell-based; settings: Homo sapiens, 48 h, read-out: TGI NSCLC
[20] = tested on: Melanoma; assay: NCI 60 five-concentration screen, melanoma subpanel; type: cell-based; settings: Homo sapiens, 48 h, read-out: TGI Melanoma
[21] = tested on: Breast; assay: NCI 60 five-concentration screen, breast subpanel; type: cell-based; settings: Homo sapiens, 48 h, read-out: TGI Breast
[22] = tested on: Prostate; assay: cells; type: cell-based; settings: Homo sapiens, 48 h, read-out: TGI Prostate
[23] = tested on: Colon; assay: NCI 60 five-concentration screen, colon subpanel; type: cell-based; settings: Homo sapiens, 48 h, read-out: GI50 Colon

Chain of tubulin (Q6B856 whole entry): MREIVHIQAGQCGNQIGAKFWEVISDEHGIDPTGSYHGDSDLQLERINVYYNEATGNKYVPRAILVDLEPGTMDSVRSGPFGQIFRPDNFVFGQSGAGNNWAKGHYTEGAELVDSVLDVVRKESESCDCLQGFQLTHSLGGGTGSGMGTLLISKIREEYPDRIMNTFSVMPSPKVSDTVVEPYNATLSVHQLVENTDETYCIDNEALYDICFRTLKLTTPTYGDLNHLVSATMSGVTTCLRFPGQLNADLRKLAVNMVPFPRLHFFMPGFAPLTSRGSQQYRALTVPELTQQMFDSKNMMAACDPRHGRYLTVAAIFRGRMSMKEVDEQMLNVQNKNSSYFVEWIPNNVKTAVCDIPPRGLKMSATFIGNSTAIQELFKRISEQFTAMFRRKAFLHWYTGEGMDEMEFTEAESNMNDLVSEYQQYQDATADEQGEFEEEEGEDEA
Chain of tubulin (P81947 whole entry partner): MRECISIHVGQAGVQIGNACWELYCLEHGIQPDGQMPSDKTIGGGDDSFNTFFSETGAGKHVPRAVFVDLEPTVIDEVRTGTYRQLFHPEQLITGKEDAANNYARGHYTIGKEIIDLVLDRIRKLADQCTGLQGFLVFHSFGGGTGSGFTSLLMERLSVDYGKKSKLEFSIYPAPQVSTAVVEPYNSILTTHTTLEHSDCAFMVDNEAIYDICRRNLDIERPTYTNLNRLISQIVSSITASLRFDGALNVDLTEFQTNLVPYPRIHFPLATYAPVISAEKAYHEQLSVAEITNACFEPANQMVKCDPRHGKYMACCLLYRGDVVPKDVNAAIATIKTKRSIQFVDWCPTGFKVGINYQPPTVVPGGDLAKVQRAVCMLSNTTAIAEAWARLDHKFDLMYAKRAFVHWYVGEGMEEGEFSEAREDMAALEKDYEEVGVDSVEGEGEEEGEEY

COc1ccc2c(c1)C(=Cc1c(OC)nc3sccn13)C(=O)N2C [Compound 39]
IC (TGI) [1]: 4.9 µM | GI50 [2]: 0.54 µM | IC (TGI) [2]: 34.7 µM

Cc1cn2c(/C=C3/C(=O)Nc4c3ccc3ccccc43)c(C)nc2s1 [Compound 5]
activity of effector caspases (DEVDase activity) [3]: significantly increased | mTOR(Ser2448) phosphorylation [4]: did not significantly influence | mitochondrial membrane potential (ΔΨm) [5]: marked disruption of ΔΨm | AMPK(Thr172) phosphorylation [6]: did not significantly influence | p38MAPK(Thr180/Tyr182) phosphorylation/activation [7]: did not significantly influence | concentration that triggered cell death (reduction in cell viability) [8]: 500 nM | IC (TGI) [2]: 19.9 µM | Akt(Ser473) phosphorylation [9]: did not significantly influence | cellular content of Bax [10]: significant increase in the cellular content of Bax | JNK(Thr183/Tyr185) phosphorylation/activation [11]: did not significantly influence | concentration that induced accumulation of cells in the G2/M phase [12]: 500 nM | superoxide formation (intracellular ROS content) [13]: marked increase in superoxide formation | ERK1/2(Thr202/Tyr204) phosphorylation/activation [14]: did not significantly influence

COc1ccc2c(c1)C(=Cc1c(OC)nc3sccn13)C(=O)N2 [Compound 38]
activity of effector caspases (DEVDase activity) [3]: significantly increased | mTOR(Ser2448) phosphorylation [4]: no significant effect | AMPK(Thr172) phosphorylation [6]: only slightly inhibited | p38MAPK(Thr180/Tyr182) phosphorylation/activation [7]: slightly decreased | concentration that triggered cell death (reduction in cell viability) [8]: 100 nM | GI50 [2]: 0.07 µM | IC (TGI) [2]: 19.1 µM | Akt(Ser473) phosphorylation [9]: strongly reduced; also recorded: selectively and strongly inhibited | JNK(Thr183/Tyr185) phosphorylation/activation [11]: slightly decreased | concentration that induced accumulation of cells in the G2/M phase [12]: 100 nM | ERK1/2(Thr202/Tyr204) phosphorylation/activation [14]: slightly decreased

COc1ccc2c(c1)/C(=C\c1c(-c3ccccn3)nc3sccn13)C(=O)N2 [Compound 31]
activity of effector caspases (DEVDase activity) [3]: significantly increased | mTOR(Ser2448) phosphorylation [4]: no significant effect | IC (TGI) [1]: 0.58 µM | AMPK(Thr172) phosphorylation [6]: only slightly inhibited | p38MAPK(Thr180/Tyr182) phosphorylation/activation [7]: slightly decreased | concentration that triggered cell death (reduction in cell viability) [8]: 100 nM | IC (TGI) [2]: 3.39 µM | Akt(Ser473) phosphorylation [9]: strongly reduced; also recorded: selectively and strongly inhibited | JNK(Thr183/Tyr185) phosphorylation/activation [11]: slightly decreased | concentration that induced accumulation of cells in the G2/M phase [12]: 100 nM | ERK1/2(Thr202/Tyr204) phosphorylation/activation [14]: slightly decreased

COc1cc(-c2nc3sc(C)cn3c2/C=C2/C(=O)Nc3ccccc32)c(Br)c(OC)c1OC [Compound 24]
GI50 [2]: 28.8 µM | IC (TGI) [2]: 77.6 µM

COc1ccc2c(c1)/C(=C\c1c(-c3ccc(C)cc3)nc3sc(C)cn13)C(=O)N2C [Compound 13]
GI50 [2]: 13.8 µM

Cc1ccc(-c2nc3sc(C)cn3c2/C=C2/C(=O)N(C)c3ccccc32)cc1 [Compound 12]
GI50 [2]: 16.6 µM | IC (TGI) [2]: 83.2 µM

O=C1Nc2cc(Cl)ccc2C1=Cc1c(-c2ccccn2)nc2sccn12 [Compound 30]
GI50 [2]: 0.18 µM | IC (TGI) [2]: 14.1 µM

O=C1Nc2ccc(Cl)cc2C1=Cc1c(-c2ccccn2)nc2sccn12 [Compound 29]
GI50 [2]: 0.83 µM | Inhibition of tubulin assembly IC50 (μM) ± SD [15]: an IC50 could not be obtained

COc1nc2sccn2c1/C=C1/C(=O)Nc2cccc(Cl)c21 [Compound 34]
IC (TGI) [2]: 57.5 µM

Cc1nn2c(/C=C3/C(=O)Nc4ccc(F)cc43)c(-c3ccc(Cl)cc3)nc2s1 [Compound 17]
GI50 [2]: 37.1 µM | IC (TGI) [2]: 93.3 µM

COc1ccc2c(c1)/C(=C\c1c(-c3ccc(Cl)cc3)nc3sc(C)nn13)C(=O)N2 [Compound 16]
GI50 [2]: 93.3 µM

Cc1nn2c(/C=C3/C(=O)Nc4ccc(F)cc43)c(C)nc2s1 [Compound 7]
IC (TGI) [16]: 91.2 µM | GI50 [2]: 15.1 µM | IC (TGI) [2]: 91.2 µM

Cc1nn2c(/C=C3/C(=O)Nc4c3ccc3ccccc43)c(C)nc2s1 [Compound 9]
GI50 [2]: 0.5 µM | IC (TGI) [2]: 8.51 µM | IC (TGI) [17]: 4.9 µM

Cc1cn2c(/C=C3/C(=O)Nc4cc(Cl)ccc43)c(C)nc2s1 [Compound 4]
GI50 [2]: 2 µM | IC (TGI) [2]: 51.3 µM

COc1nc2sccn2c1/C=C1/C(=O)Nc2ccc(Cl)cc21 [Compound 35]
GI50 [2]: 2.82 µM | IC (TGI) [2]: 55 µM

Cc1ccc(-c2nc3sc(C)cn3c2/C=C2/C(=O)Nc3cc(C)c(O)cc32)cc1 [Compound 11]
IC (TGI) [1]: 83.2 µM | GI50 [2]: 22.9 µM | IC (TGI) [2]: 83.2 µM

COc1nc2sccn2c1/C=C1/C(=O)N(C)c2ccccc21 [Compound 40]
IC (TGI) [18]: 72.4 µM | GI50 [2]: 6.31 µM | IC (TGI) [2]: 72.4 µM

COc1nc2sccn2c1C=C1C(=O)Nc2ccc(F)cc21 [Compound 37]
IC (TGI) [1]: 52.5 µM | GI50 [2]: 5.01 µM | IC (TGI) [2]: 52.5 µM

CC[C@]1(O)C[C@H]2CN(CCc3c([nH]c4ccccc34)[C@@](C(=O)OC)(c3cc4c(cc3OC)N(C=O)[C@H]3[C@@](O)(C(=O)OC)[C@H](OC(C)=O)[C@]5(CC)C=CCN6CC[C@]43[C@@H]65)C2)C1 [Vincristine sulfate, reference compound]
IC (TGI) [18]: 19.9 µM | IC (TGI) [19]: 15.8 µM | IC (TGI) [16]: 19.9 µM | IC (TGI) [1]: 15.8 µM | IC (TGI) [20]: 7.94 µM | IC (TGI) [21]: 7.94 µM | IC (TGI) [22]: 6.31 µM | GI50 [2]: 0.2 µM | IC (TGI) [2]: 10 µM | IC (TGI) [17]: 6.31 µM | GI50 [23]: 0.1 µM

O=C1Nc2ccccc2/C1=C\c1c(-c2ccccn2)nc2sccn12 [Compound 28]
GI50 [2]: 1.15 µM | IC (TGI) [2]: 50.1 µM

COc1nc2sccn2c1/C=C1/C(=O)Nc2cc(Cl)ccc21 [Compound 36]
GI50 [2]: 0.44 µM | IC (TGI) [2]: 31.6 µM

COc1nc2sccn2c1/C=C1/C(=O)Nc2ccccc21 [Compound 33]
GI50 [2]: 0.39 µM | IC (TGI) [2]: 22.9 µM
